This is an account of results in PubChem BioAssay AID602232 (The Scripps Research Institute Molecular Screening Center, 2012).

SMILES strings stand for the structures. Unmarked numbers belong to inactive results. Active and inactive are the calls of the source.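 Rule for the calls: active = normalized ATPase activity over 10% above control, with a t-test p below 0.05 against the vehicle group; inactive = the rest.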

The nature of this assay: calcium sensitizers of cardiac myofibril ATPase, mechanism study for cardiac RTF activator project, biochemical, absorbance, porcine cardiac myofibrils, powder samples (AID 602232). Conditions: phosphate absorbance 660 nm, at 10 µM, hits give high values. An outline of the steps:
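Buffer or medium: pH 7.0 pCa buffer at half-maximal calcium; read-out: ATPase activity relative to DMSO wells; also added: 3.02 mM ATP; times: 5 min compound preincubation, then 7 min ATPase reaction, 25 °C; benchmarks: DMSO-treated wells as reference; repeats: five replicate wells per compound; detection: phosphate absorbance at 660 nm, Fiske-Subbarow reagent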
As to `CCN(CC)c1ccc(/C=c2\sc3nc4ccccc4n3c2=O)c(O)c1`, the normalized ATPase activity is 0.988. As to `CCN(CC)c1ccc(/C=C2\SC(N)=NC2=O)cc1`, the normalized ATPase activity is 0.992. For `CN1CCN(CCCN2c3ccccc3Sc3ccc(C(F)(F)F)cc32)CC1`, the normalized ATPase activity is 0.986.

Consider `CCCN1CCc2c(sc(NC(=S)NC(=O)c3ccccc3)c2C#N)C1`, for which the normalized ATPase activity was 0.984. In the case of `CC(C)COCC(CN(Cc1ccccc1)c1ccccc1)N1CCCC1` (stereo not given) it was 1.05; in that of `CCN1C(=O)/C(=C/N2CCc3ccccc32)SC1=S`, 0.984; in that of `Cc1ccc(/C=C2\Oc3c(ccc(O)c3CN3CCN(CCO)CC3)C2=O)cc1`, 0.928. Regarding `CCOC(=O)c1cc2n(c1N)-c1ccccc1C2=O`, the normalized ATPase activity was 1.03.

As to `CCOC(=O)c1sc(N)c(C#N)c1COC(=O)CNC(=O)c1cc(OC)c(OC)c(OC)c1`, the normalized ATPase activity is 1.11 (active). As to `COc1ccc(OC)c(/C=C2\N=C(c3ccccc3)OC2=O)c1`, the normalized ATPase activity is 1.03.

With `COc1ccccc1NS(=O)(=O)c1cc([N+](=O)[O-])ccc1N/N=C/c1c(C)[nH]c2ccccc12`, the normalized ATPase activity is 1.08.

Regarding `S=C(Nc1ccc(N2CCOCC2)cc1)Nc1ccc2nc(-c3ccco3)c(-c3ccco3)nc2c1`, the normalized ATPase activity is 1.06. In the case of `CCN1C(=O)/C(=C/C=C2/SCCN2C)SC1=S` it was 1.07; in that of `Cc1cccn2c(=O)c(/C=C3\SC(=S)N(CC(C)C)C3=O)c(NCCCOC(C)C)nc12`, 1.11 (active); in that of `COc1ccc(-c2nc3ccc(C4=NNC(=O)CC4C)cc3[nH]2)cc1` (stereo not given), 1.05.
